Bioassay records from PubChem.
Compounds with a hit are over-represented: about 3% of the library has one in this group of screens.
Myeloid diff 2: compounds promoting myeloid differentiation. ER-HoxA9 myeloid progenitors, lysozyme-GFP differentiation, flow cytometry. calls only at 10 µM. 1% of 360,000 active. AID 624256;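 active means normalized GFP-positive differentiation at or above the plate's own cutoff, the solvent-only control mean plus 3 SD; inconclusive means no clear call, values can overlap the other calls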;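 further: cells exposed to compound for four days before flow analysis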
SENP1 inh: blocks the human SENP1 SUMO protease catalytic domain; 0.21% of 360,000 active; AID 624204; recombinant SENP1 catalytic domain, CyPet-SUMO1-YPet FRET cleavage; inhibition, % at 10 µM;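 active means inhibition at least 30% at 10 µM, raw YFP signal under a set limit, fluorescence ratio 0.5 to 1.5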
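Assay system – human recombinant His6-tagged SENP1 catalytic domain enzyme · Input – SENP1 enzyme, 20 pM final · Buffer or medium – Tris pH 8 buffer plus EDTA, NaCl, BME, BSA, NP40, catalase · Schedule – 50 min reaction at room temperature · Technique – FRET read of cyan and yellow fluorescence · Control set – no-enzyme wells low, DMSO-plus-enzyme wells high control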
HNF4A DNA FP: change in binding of human HNF4 alpha to DNA; HNF4a-FITC DNA binding, fluorescence polarization, 1 h; P41235; 0.3% of 360,000 active; activity change, % at 10 µM; in the data active means activity change above about 30%, passing the limit was not always enough
H9c2 protect: myocardial damage modulation in H9c2 cells. H9c2 cardiomyocytes, H2O2 injury protection, ATPLite, 2 h. protection from H2O2 cell death, % at 20 µM. 0.63% of 360,000 active;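 active means compounds giving at least 50% protection of heart cells from peroxide-induced death in the single-dose screen, raw or plate-pattern-corrected value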
Pemphigus Ab inh: inhibitors of pemphigus antibody binding to human desmoglein-3; P32926; DSG3-coupled beads, scFv-anti-DSG3-GFP binding, flow cytometry; stronger effect = lower value; binding (percent of control), % at 10 µM; 0.48% of 310,000 active; AID 588358;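 active means binding more than 3 SD below its plate's average and above zero; inconclusive means below that plate limit but binding exactly zero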;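 further: hits lower antibody fragment binding to DSG3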
Target sequence (P32926 whole entry, looked up, the tested form may be a part): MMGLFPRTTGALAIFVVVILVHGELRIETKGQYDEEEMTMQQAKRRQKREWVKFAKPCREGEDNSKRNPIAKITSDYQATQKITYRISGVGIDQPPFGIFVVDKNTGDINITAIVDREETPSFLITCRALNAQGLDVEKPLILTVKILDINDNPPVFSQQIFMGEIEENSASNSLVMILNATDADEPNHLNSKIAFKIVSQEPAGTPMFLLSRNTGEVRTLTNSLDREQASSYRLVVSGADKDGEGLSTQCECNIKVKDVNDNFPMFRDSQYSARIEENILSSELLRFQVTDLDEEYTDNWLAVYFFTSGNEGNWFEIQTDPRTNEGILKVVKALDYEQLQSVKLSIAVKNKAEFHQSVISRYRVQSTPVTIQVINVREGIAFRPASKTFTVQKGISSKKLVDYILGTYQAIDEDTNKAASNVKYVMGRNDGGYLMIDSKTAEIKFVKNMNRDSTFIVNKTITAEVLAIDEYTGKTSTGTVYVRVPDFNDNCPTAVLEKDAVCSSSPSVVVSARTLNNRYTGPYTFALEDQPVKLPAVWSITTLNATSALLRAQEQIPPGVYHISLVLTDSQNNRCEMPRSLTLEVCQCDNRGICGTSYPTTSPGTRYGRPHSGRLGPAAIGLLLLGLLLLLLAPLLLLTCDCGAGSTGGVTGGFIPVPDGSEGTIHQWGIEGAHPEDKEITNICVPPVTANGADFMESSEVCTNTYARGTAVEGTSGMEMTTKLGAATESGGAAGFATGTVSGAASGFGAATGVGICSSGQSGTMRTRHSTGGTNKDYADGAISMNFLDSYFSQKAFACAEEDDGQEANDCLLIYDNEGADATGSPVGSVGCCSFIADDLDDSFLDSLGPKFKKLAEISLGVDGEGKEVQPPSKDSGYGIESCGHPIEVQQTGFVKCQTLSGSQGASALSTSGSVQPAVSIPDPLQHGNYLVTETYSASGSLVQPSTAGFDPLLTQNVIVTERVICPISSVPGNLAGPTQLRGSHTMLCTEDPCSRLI
Granule exo inh: blocks lytic granule exocytosis; TALL-104 LAMP-1 surface exposure, flow cytometry; cells stimulated with thapsigargin and PMA; inhibition, % at 10 µM; 0.66% of 360,000 active; AID 651702;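 active means inhibition above about 55%, limit read from the data; inconclusive means no clear call, values can overlap the other calls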
Large screens that a line does not name were inactive.

O=C(OCc1nc2ccccc2s1)c1ccc(Br)o1	none
Cc1cccc(NC(=O)CSc2nnc(CSc3nc(C)cc(C)n3)n2Cc2ccco2)c1	Myeloid diff 2 active (no result: Pemphigus Ab inh)
Clc1ccccc1-c1nc(N/N=C/c2cccnc2)c2ccccc2n1	H9c2 protect 78
O=c1[nH]nc(-c2ccc(NCCCO)c([N+](=O)[O-])c2)c2ccccc12	H9c2 protect 58.2
NS(=O)(=O)c1ccc(NC(=O)COc2ccc(C(=O)c3ccc(F)cc3)cc2)cc1	Pemphigus Ab inh 54
CC(=O)c1ccc2cccc3c2c1N=CN3C	Myeloid diff 2 active
O=C(N/N=C/c1cccs1)c1cc(-c2ccc(Cl)s2)[nH]n1	none (no result: Myeloid diff 2, Pemphigus Ab inh)
CCOC(=O)N1CCN(C(=O)CCC(=O)c2ccc(OCC)cc2)CC1	none
COc1ccc(N2CCN(C(=S)Nc3cccc(C)c3C)CC2)cc1	Pemphigus Ab inh 48.6
COc1ccc(Nc2nc(Nc3ccc(OC)cc3)nc(-n3[nH]c(=O)c(C)c3C)n2)cc1	H9c2 protect 92
C[C@@H]1CN([C@@H](C)CO)C(=O)c2cc(NC(=O)Nc3ccccc3)ccc2O[C@H]1CN(C)C(=O)Nc1cccc2ccccc12	H9c2 protect 89.9
Cc1ccc(C)c(NC(=O)CS(=O)(=O)c2cccc3nsnc23)c1	none
Cn1c(CNC(=O)CNS(=O)(=O)c2ccc(F)cc2F)cc(=O)n(C)c1=O	none (no result: Pemphigus Ab inh)
Cc1onc(-c2c(F)cccc2Cl)c1C(=O)c1ccc(F)cc1	Pemphigus Ab inh 64
O=C(O)c1ccc([N+](=O)[O-])cc1-c1cc([N+](=O)[O-])ccc1C(=O)O	none
COc1cccc(NC(=O)c2ccnc(N3CCC(C(=O)NCc4ccccc4OC)CC3)c2)c1	none
O=C(COC(=O)CN1C(=O)c2ccccc2C1=O)Nc1ccccc1C(F)(F)F	Pemphigus Ab inh 84.5
Cc1nc(SCc2c(F)cccc2Cl)c2c(=O)n(C)c(=O)n(C)c2n1	Myeloid diff 2 active
CCCCn1c(N)c(N(CC(C)C)C(=O)c2ccc(OC)c(S(=O)(=O)N3CCOCC3)c2)c(=O)[nH]c1=O	none
O=C(Oc1ccccc1/C=C\C(=O)c1cc2ccccc2o1)c1ccccc1	Granule exo inh 61
O=C(Nc1ccc2nn(-c3ccccc3)nc2c1)c1ccc2c(c1)OCCO2	none
O=C(OCn1ncc(Br)c(Br)c1=O)c1ccc(F)cc1	Myeloid diff 2 inconclusive, Granule exo inh 63.8
COC(=O)c1ccccc1NC(=O)CSc1nc(N)cc(N)n1	none
O=C(CCl)Nc1ccccc1Sc1ccc(Cl)cc1	none
COC1=C(NCc2ccc3c(c2)OCO3)C(=O)C(OC)=C(NCc2ccc3c(c2)OCO3)C1=O	Pemphigus Ab inh -14.7
COCC(=O)N1CCC(Oc2ccc(C(=O)NCc3cnc(C)cn3)cc2)CC1	none
COc1cc(/C=N/Nc2nncc3ccccc23)cc(OC)c1OC	Myeloid diff 2 active
Cn1c(=O)n(CCc2ccccc2)c(=O)c2c1nc1n2CCCN1Cc1ccccc1	H9c2 protect 116 (no result: Pemphigus Ab inh)
CCCSc1nc2c(c(=O)[nH]c(=O)n2C)n1CC(O)COc1ccccc1 (centres undefined)	none
COC(=O)c1ccc(CNC(=O)COC(=O)/C=C/c2cc(OC)c(OC)c(OC)c2)cc1	Pemphigus Ab inh 61
O=C(Oc1c(Cl)cc(Cl)c2cccnc12)c1cccc([N+](=O)[O-])c1	none
C=CCn1c(O)c(C2=c3ccccc3=NC2=O)c2ccccc21	Granule exo inh 62 (no result: Myeloid diff 2)
CCN(CC)C(=O)c1ccc(-c2nnc(Nc3ccc(C(=O)N(C)C)cc3)c3ccccc23)cc1	none
NC(=O)c1ccc(SCC(=O)OCC(=O)NCc2cccs2)c([N+](=O)[O-])c1	none (no result: Pemphigus Ab inh)
O=C(NCC(c1cccs1)N1CCc2ccccc21)c1ccccc1 (centres undefined)	Myeloid diff 2 active
CCOC(=O)c1c(N)nn(C(=O)C(C)(C)C)c1-c1ccccc1	Pemphigus Ab inh 92
COc1cccc(CN(C)C[C@@H]2OCc3ccccc3-c3c(n(C)c4ccccc34)C(=O)N([C@@H](C)CO)C[C@H]2C)c1	Myeloid diff 2 active
Cc1ccc(C(=O)N/C(=C/c2ccc(Cl)cc2)C(=O)NCC2CCCO2)cc1 (centres undefined)	none
CCCCNC(=O)C1(NC(=O)Nc2ccc(C)cc2)CCCCC1	none
Cc1onc(-c2ccccc2)c1C(=O)NC(=S)NNC(=O)c1ccc(O)cc1O	H9c2 protect 51 (no result: Myeloid diff 2)
COc1ccc(CC(=O)Nc2ccc(/C(C)=N/NC(=O)c3cccc([N+](=O)[O-])c3)cc2)cc1	Pemphigus Ab inh 78
N/C(=N\NS(=O)(=O)c1ccccc1)c1ccccn1	H9c2 protect 51
C(=C\c1ccccc1)/CN1CCN(C(c2ccccc2)c2nnnn2-c2ccc3c(c2)OCCO3)CC1 (centres undefined)	none (no result: Pemphigus Ab inh)
COc1cccc(-c2csc(N3CCN(C(=S)Nc4ccccc4C)CC3)n2)c1	none
O=C(NCc1ccc(OC(F)(F)F)cc1)c1cccc2c1C(=O)c1ccc(N3CCCCC3)cc1S2(=O)=O	none
CCCCn1c(N)c(N(C)C(=O)c2ccc(Br)o2)c(=O)[nH]c1=O	none
CCOC(=O)C1CCN(CC(O)COc2ccc(C(C)(C)CC)cc2)CC1 (centres undefined)	none
CN(CCOc1ccccc1)C(=O)c1cc(S(=O)(=O)N2CCCCC2)ccc1Cl	none
COc1ccc(CS(=O)c2nc(C)cc(C)c2S(C)(=O)=O)cc1 (centres undefined)	none
O=C(NCc1ccc2c(c1)OCO2)c1n[nH]c(=O)c2ccccc12	H9c2 protect 68.2
O=C(O)Cc1sc(NCCc2ccccc2)nc1-c1ccc(F)cc1	Myeloid diff 2 active
C[C@@H]1CN([C@@H](C)CO)C(=O)c2cc(NC(=O)C3CC3)ccc2O[C@@H]1CN(C)Cc1ccc(Cl)c(Cl)c1	none
N#C/C(=C\c1ccc(O)c(O)c1)S(=O)(=O)c1ccccc1	H9c2 protect 50.7
Cc1cc(C(=O)Cn2nnc3ccccc3c2=O)c(C)n1-c1ccccc1F	Myeloid diff 2 active
O=NNc1nc2ccccc2n1Cc1ccccc1	H9c2 protect 72
Cc1ccc(Nc2c([N+](=O)[O-])ccc3nonc23)c(C)c1	none
O=C(Nc1nc(-c2ccccn2)cs1)c1cc(S(=O)(=O)N2CCOCC2)ccc1F	Myeloid diff 2 active, H9c2 protect 59
CC(C)(C)c1nc(CN2CCOCC2)ccc1O	none
CN(c1cccc(NC(=O)c2ccc(Cl)c(S(=O)(=O)N3CCOCC3)c2)c1)S(C)(=O)=O	Myeloid diff 2 active
COc1ccc(C(=O)N/C(=C\c2cn(S(=O)(=O)N(C)C)c3ccccc23)C(=O)N2CCN(C)CC2)cc1OC	none
Cn1c(O)c(C2=c3ccccc3=NC2=O)sc1=Nc1ccc(Cl)cc1	none
CCCOC(=O)CSc1nc(N)c(C#N)c(CC)c1C#N	Pemphigus Ab inh 12.5
